# Screening results deposited in PubChem by The Scripps Research Institute Molecular Screening Center.
# RBBP9 inh – blocks human serine hydrolase RBBP9 | 0.2% of 220,000 active | inhibition, % at 7.94 µM | recombinant RBBP9, FP-Rh probe fluorescence polarization;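 active = inhibition above the campaign mean of all tested compounds plus 3 SD, cut at about 14% in these data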;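 note: plate controls were DMSO wells with RBBP9 for no effect and wells lacking RBBP9 protein for full effect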
#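 Test system: recombinant human RBBP9. Quantity: 2.5 µM RBBP9 dispensing solution, before mixing. Detection: FP readout at 525/598 nm. Reagent: Serine-hydrolase probe FP-Rh, 375 nM pre-mixing. Measure: % inhibition. Control set: DMSO-treated enzyme wells and wells lacking RBBP9. Buffer or medium: Tris-NaCl-Pluronic buffer, pH 8.0. Times: preincubation 30 min plus labeling 45 min at 25 °C.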
# GSTO1 inh – blocks human GSTO1 in RBBP9 counter-screen | recombinant GSTO1, activity-based probe fluorescence polarization | 1.1% of 300,000 active | AID 1974 | inhibition, % at 5.96 µM;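 active = inhibition above the campaign mean inhibition plus 3 SD, cut at about 35% in these data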;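 note: 0% = GSTO1-1 with DMSO and 100% = wells lacking GSTO1-1 enzyme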
# Fam108B inh – counter-screen for RBBP9 inhibitors: inhibitors of mouse Fam108B | recombinant Fam108B, FP-Rh probe fluorescence polarization | inhibition, % at 9.51 µM | 0.33% of 300,000 active;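 active = inhibition above the screen mean inhibition plus 3 SD, computed separately per campaign, cut at about 18% in these data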;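 note: inhibitors lower polarization as less probe binds the enzyme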
# PME-1 primary – blocks human protein phosphatase methylesterase 1; Q9Y570; recombinant PME-1, FP-Rh probe fluorescence polarization; inhibition, % at 5.9 µM; 0.53% of 320,000 active;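 active = inhibition above the campaign mean of all compounds plus 3 SD, cut at about 26% in these data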;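 note: competitive labeling of PME-1 active site by serine hydrolase directed probe; 0% = PME-1 with DMSO and 100% = wells lacking PME-1 enzyme; inhibitors block probe labeling so polarization falls and inhibition rises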
# Target sequence (Q9Y570 whole entry, looked up): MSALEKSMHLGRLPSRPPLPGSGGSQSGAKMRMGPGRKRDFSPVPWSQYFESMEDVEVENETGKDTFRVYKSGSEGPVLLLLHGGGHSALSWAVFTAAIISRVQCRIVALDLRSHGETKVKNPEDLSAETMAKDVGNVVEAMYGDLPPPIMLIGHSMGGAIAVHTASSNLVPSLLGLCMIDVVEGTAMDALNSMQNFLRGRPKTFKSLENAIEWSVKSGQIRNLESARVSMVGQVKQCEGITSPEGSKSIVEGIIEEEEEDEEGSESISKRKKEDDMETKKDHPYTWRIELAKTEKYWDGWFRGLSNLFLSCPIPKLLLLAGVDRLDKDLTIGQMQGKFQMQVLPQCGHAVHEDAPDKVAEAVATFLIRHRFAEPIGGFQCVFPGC
# PRMT1 FP inh – inhibitors of human PRMT1; inhibition, % at 2.79 µM; 1.3% of 370,000 active; recombinant PRMT1, activity-based probe fluorescence polarization; AID 652257;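 active = inhibition above about 21% made by adding two undisclosed values, limit read from the data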
# PAD4 FP inh – blocks human protein arginine deiminase 4; 0.41% of 330,000 active; inhibition, % at 6.36 µM; recombinant PAD4, RCA probe fluorescence polarization; AID 485272;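 active = percent inhibition above a cutoff equal to the mean of all tested compounds plus 3 SD, cut at about 15% in these data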;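 note: 0% = PAD4 with RCA probe and DMSO and 100% = probe without PAD4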
# Numbers without * were called inactive; · = not tested or not shown. The list is not random: actives were taken first. Their share in the collection is about 2.3%.
SMILES,RBBP9 inh,GSTO1 inh,Fam108B inh,PME-1 primary,PRMT1 FP inh,PAD4 FP inh
COc1ccccc1NS(=O)(=O)c1ccc(N/N=C/c2ccccc2OCC(=O)O)c([N+](=O)[O-])c1,4.8,-8.7,7.6,54.5*,6.1,0.3
O=C1CSC(=S)N1N=C1CCCCCC1,-7.6,-9.3,-0.2,-4.4,23.0*,-12.7
COc1ccccc1/C=C1\SC(=S)N(CCC(=O)Nc2ccc(C(=O)O)c(O)c2)C1=O,·,-13.2,-0.1,-19.0,0.5,-5.1
CCOC(=O)C1(Cc2ccccc2)CCN(Cc2cccc3nccnc23)CC1,-4.6,9.3,-2.3,-3.5,-0.6,2.8
COc1ccc(-c2sc(Nc3ccc(F)c(F)c3F)nc2CCC(=O)NN)cc1,·,3.5,7.1,29.7*,-3.2,-1.7
COc1ccc(NC(=O)CSc2nnc(Cc3cccn3C)n2CCc2ccccc2)c(OC)c1,-7.6,-4.1,-2.5,-2.3,·,-0.2
Cc1ccc(CNC(=S)Nc2cc(C)ccc2OC(F)F)cc1,3.9,0.4,-2.7,10.0,-2.4,-0.4
COc1cccc2cc(-c3ccnc(=S)[nH]3)oc12,-4.6,-12.7,1.4,8.0,·,44.6*
CCCCc1cc(=O)oc2cc(OCC(=O)N3C[C@H]4C[C@@H](C3)c3cccc(=O)n3C4)ccc12,·,2.6,-1.5,1.0,-5.8,-1.8
COc1ccc2c(c1)C(=O)C(=O)N2CCS(=O)(=O)c1ccccc1,·,6.1,1.4,0.0,-2.0,0.6
COCCCn1c(=O)c2ccccc2n(CC(=O)NC2CCCC2)c1=O,·,-2.9,-2.8,2.9,0.1,1.4
O=C(NCc1cccs1)Nc1ccc(Cl)cc1,-8.1,-0.4,4.5,-2.0,-0.5,-3.0
CCN1CCN(C(c2ccc(OC)cc2)C(O)C(=O)c2c[nH]c3ccccc23)CC1 (centres undefined),3.5,10.9,0.2,-12.5,·,1.1
CCN1C=CC2=C(C#N)C(N)C(C#N)(C#N)C(c3ccccc3C(F)(F)F)C2C1 (centres undefined),-4.1,9.7,3.3,3.2,21.6*,7.6
ClCc1csc(-c2ccccc2Cl)n1,-2.7,93.7*,0.2,-0.8,-0.3,-2.6
Cn1c(N)c(C(=O)COC(=O)c2cc(-c3ccco3)nc3ccccc23)c(=O)n(C)c1=O,-14.4,·,·,·,22.3*,·
CCn1c(=S)[nH]c2scc(-c3cccs3)c2c1=O,-12.4,·,·,·,23.2*,·
Cc1c(NS(=O)(=O)c2cc(C(=O)NCCN(C)C)ccc2Cl)c(=O)n(-c2ccccc2)n1C,·,37.1*,7.1,4.9,-1.1,3.4
COc1ccccc1NS(=O)(=O)c1cc(NC(=O)c2sccc2C)ccc1N1CCOCC1,-5.2,-5.3,-6.1,-9.0,3.5,-5.1
C/C(=N/Nc1ccc(C(=O)O)cc1)c1ccc2c(c1)Nc1ccccc1S2,·,·,·,·,13.0,·
CN(C)c1ccc(NC(=O)Nc2cccc(Cl)c2)cc1,4.9,8.7,5.4,32.1*,11.8,-3.9
N#CCCN(C(=O)CCl)c1cccc(Cl)c1,-8.6,86.8*,-4.5,0.6,3.1,3.3
Cn1c(N2CCCC2)nc2c1c(=O)n(Cc1ccc(F)cc1)c(=O)n2C,-5.0,-2.0,-0.2,6.4,-2.4,-3.2
CCN(c1ccccc1)S(=O)(=O)c1ccc(OC)c(NC(=O)CNCCc2ccccc2)c1,-7.8,-7.8,-2.9,28.2*,-0.2,-2.7
CC(C)n1c(SCC(N)=O)nc2c1c(=O)[nH]c(=O)n2C,-6.8,·,·,·,-1.6,·
SMILES,RBBP9 inh,GSTO1 inh,Fam108B inh,PME-1 primary,PRMT1 FP inh,PAD4 FP inh
O=C(CSc1nn(-c2ccccc2)c(=S)s1)Nc1ncccn1,-13.1,-4.2,-5.0,-1.3,-1.1,0.1
COc1cc(/C=N/NC(=S)Nc2cccc(S(=O)(=O)N(C)C)c2)cc(OC)c1O,-2.3,7.4,3.6,29.2*,-2.0,-5.2
O=C1NC(=O)[C@@H]2C3c4ccccc4C=CN3[C@H](C(=O)c3cccs3)[C@H]12 (some centres undefined),-1.2,35.4*,15.8,8.7,·,7.6
CC1=CC(=O)C=C(C)C1=NOC(=O)/C=C\c1ccccc1,-2.9,-2.8,0.9,-25.1,9.6,-3.4
C/C(=N\NC(=O)c1ccccc1O)c1ccc(Br)s1,-9.1,72.7*,0.9,-4.5,-0.5,2.6
COC(=O)C(CC(=O)c1ccc(Br)cc1)n1cccn1 (centres undefined),·,12.8,-2.4,0.9,22.3*,4.1
CCCNC(=O)Cc1c(O)c2ccccc2[nH]c1=O,-5.6,7.4,1.0,-1.2,-1.6,2.2
